According to ChEMBL document CHEMBL1140221, “Novel naphthalene-N-sulfonyl-D-glutamic acid derivatives as inhibitors of MurD, a key peptidoglycan biosynthesis enzyme” (J Med Chem, 2008):

What was measured:
[1] = Inhibition of Escherichia coli MurD
[2] = tested on: Escherichia coli; test: Inhibition of Escherichia coli MurD assessed as residual activity at 1 mM
Outline: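 Radiolabel MurD assay: E. coli enzyme, 25 µM UMA plus 25 µM D-[14C]Glu, Tris-HCl pH 8.6, MgCl2, 5% DMSO, compound at 1 mM; 30 min at 37 °C, acid-quenched, reverse-phase HPLC with radioactivity detection. Activity expressed relative to an inhibitor-free assay; mean of two independent experiments.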

Compound: CCCCOc1cccc2c(S(=O)(=O)N[C@H](CCC(=O)O)C(=O)O)cccc12
- IC50 [1]: > 1000 µM

Compound: CCCCOc1ccc2cc(S(=O)(=O)N[C@@H](CCC(=O)O)C(=O)O)ccc2c1
- IC50 [1]: 710 µM

Compound: O=C(O)CC[C@@H](NS(=O)(=O)c1ccc2cc(OC3CCCC3)ccc2c1)C(=O)O
- IC50 [1]: 400 µM

Compound: COc1ccc2cc(S(=O)(=O)N[C@H](CCC(=O)O)C(=O)O)ccc2c1
- IC50 [1]: 590 µM

Compound: CCCCCCOc1ccc2cc(S(=O)(=O)N[C@H](CCC(=O)O)C(=O)O)ccc2c1
- IC50 [1]: 176 µM

Compound: CC(=O)Nc1ccc(S(=O)(=O)N[C@H](CCC(=O)O)C(=O)O)cc1
- Activity [2]: 79%

Compound: O=C(O)CC[C@@H](NS(=O)(=O)Cc1ccc(F)cc1Cl)C(=O)O
- Activity [2]: 86%

Compound: CCCCOc1ccc2cc(S(=O)(=O)N[C@H](CCC(=O)O)C(=O)O)ccc2c1
- IC50 [1]: 280 µM

Compound: O=C(O)CC[C@@H](NS(=O)(=O)Cc1ccccc1)C(=O)O
- Activity [2]: 84%

Compound: O=C(O)CC[C@@H](NC(=O)/C=C/c1ccccc1)C(=O)O
- Activity [2]: 91%

Compound: O=C(O)CC[C@@H](NS(=O)(=O)c1ccc2cc(OCc3ccccc3)ccc2c1)C(=O)O
- IC50 [1]: 239 µM

Compound: O=C(O)CC[C@@H](NS(=O)(=O)c1ccc(-c2ccccc2)cc1)C(=O)O
- Activity [2]: 43%
- IC50 [1]: 1720 µM

Compound: COc1cc(C#N)ccc1COc1ccc2cc(S(=O)(=O)N[C@H](CCC(=O)O)C(=O)O)ccc2c1
- IC50 [1]: 100 µM

Compound: CCCCOc1ccc2cc(C(=O)N[C@H](CCC(=O)O)C(=O)O)ccc2c1
- IC50 [1]: > 1000 µM

Compound: CCCCOc1ccc2cc(S(=O)(=O)NCCCC(=O)O)ccc2c1
- IC50 [1]: > 2000 µM

Compound: C[C@@H](CS(=O)(=O)N[C@H](CCC(=O)O)C(=O)O)S(=O)(=O)c1ccc2ccccc2c1
- Activity [2]: 75%
- IC50 [1]: > 2000 µM

Compound: O=C(O)CC[C@@H](NS(=O)(=O)c1ccc2cc(OCC(=O)O)ccc2c1)C(=O)O
- IC50 [1]: 630 µM

Compound: CCCOc1ccc2cc(S(=O)(=O)N[C@H](CCC(=O)O)C(=O)O)ccc2c1
- IC50 [1]: 305 µM

Compound: O=C(O)CC[C@@H](NC(=O)CCc1cccc(O)c1)C(=O)O
- Activity [2]: 81%

Compound: CCCCOc1ccc2ccc(S(=O)(=O)N[C@H](CCC(=O)O)C(=O)O)cc2c1
- IC50 [1]: 180 µM

Compound: O=C(O)CC[C@@H](NS(=O)(=O)c1ccc2cc(OCCCc3ccccc3)ccc2c1)C(=O)O
- IC50 [1]: 132 µM

Compound: O=C(O)CC[C@@H](NC(=O)COc1ccc2ccccc2c1)C(=O)O
- Activity [2]: 76%

Compound: O=C(O)CC[C@@H](NS(=O)(=O)c1ccc2ccccc2c1)C(=O)O
- Activity [2]: 35%
- IC50 [1]: 810 µM

Compound: CCCCOc1ccc2cc(S(=O)(=O)NCC(=O)O)ccc2c1
- IC50 [1]: > 2000 µM

Compound: O=C(O)CCCOc1ccc2cc(S(=O)(=O)N[C@H](CCC(=O)O)C(=O)O)ccc2c1
- IC50 [1]: > 1000 µM

Compound: CCCCOc1ccc2cc(S(=O)(=O)N[C@H](CCC(=O)OC)C(=O)OC)ccc2c1
- IC50 [1]: > 2000 µM

Compound: Cc1ccc(S(=O)(=O)N[C@H](CCC(=O)O)C(=O)O)cc1
- Activity [2]: 66%

Compound: CCCCOc1ccc(S(=O)(=O)N[C@H](CCC(=O)O)C(=O)O)c2ccccc12
- IC50 [1]: > 1000 µM

Compound: O=C(O)CC[C@@H](NC(=O)CN1C(=O)c2ccccc2C1=O)C(=O)O
- Activity [2]: 92%

Compound: CCCCOc1ccc2cc(S(=O)(=O)N(C)[C@H](CCC(=O)O)C(=O)O)ccc2c1
- IC50 [1]: > 1000 µM

Compound: CCOC(=O)COc1ccc2cc(S(=O)(=O)N[C@H](CCC(=O)O)C(=O)O)ccc2c1
- IC50 [1]: 192 µM

Compound: O=C(O)CC[C@@H](NC(=O)C1Oc2ccccc2NC1=O)C(=O)O (stereo partly specified)
- Activity [2]: 54%

Compound: CCCCOc1ccc2cc(CN[C@H](CCC(=O)O)C(=O)O)ccc2c1
- IC50 [1]: > 1000 µM
